High-throughput results (PubChem BioAssay)
Compounds with a hit are over-represented: about 3% of the library has one in this group of screens.
Rad51 HR inh: Rad51 (human) homologous recombination inhibition; inhibition, % at 10 µM; AID 1385; hRad51 DNA strand exchange, fluorescence dequenching; 200,000 compounds, 0.085% hits; Q06609;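 active means inhibition above 40% at the single screening dose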;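 further: 0% = DMSO control wells and 100% = blanks with heterologous ssDNA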
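Material: human Rad51–ssDNA filaments; Probe or stimulus: labelled 47-mer dsDNA for strand exchange; Doses: single 10 µM dose; Incubation: 37 °C 15-min filament assembly, 30-min compound preincubation, 15-min exchange; Technique: FRET fluorescence dequenching, excitation 485 nm, emission 520 nm; Measure: Fluorescence-based percent inhibition, control- and blank-normalised; Benchmarks: plate control and blank wells.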
KCC2 mod: modulates chloride dependent transport by human KCC2; B-score of Tl+ flux slope (higher = more flux/activation; lower = inhibition) at 10 µM; AID 1456; KCC2 cells, thallium flux FluoZin-2 fluorescence; Q9H2X9; 190,000 compounds, 2.2% hits;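 active means thallium flux slope and its plate-corrected score both differing from the plate sample mean at a set confidence after two filtering rounds, in either direction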;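 further: slope of fluorescence scaled to starting intensity during 10 to 20 s after thallium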
ROMK primary: modulators of human ROMK potassium channel; P48048; Tet-inducible ROMK, thallium flux fluorescence; actives lie on both sides; B-score at 10 µM; 130,000 compounds, 2% hits;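 active means signal ratio slope over the read window, or its plate-corrected B-score, at least 3 SD from the plate mean, either direction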;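 further: B-score of the F/F0 ratio slope over 7 to 12 s after thallium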
PKD1 inh: PKD1 (human) kinase inhibition | Q15139 | PKD1 kinase fluorescence polarization assay | inhibition, % (test concentration not listed) | 200,000 compounds, 0.056% hits; in the data active means inhibition above about 50%
KCC2 secondary: confirmation of human KCC2 transport modulators. shares compounds with KCC2 mod. HEK293-KCC2, thallium flux, FluoZin2 fluorescence; stronger effect = higher value. normalised thallium flux (F/F0 slope) at 10 µM. 3,700 compounds, 15% hits. AID 1713;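 active means thallium flux slope above the same plate's solvent-only control mean plus 3 SD; inconclusive means the two replicate wells disagree; inactive means no significant difference from solvent-only control wells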
KCC2 bumet counter: bumetanide-insensitive thallium flux in KCC2 cells with ouabain, counter-screen | 3,700 compounds, 49% hits | HEK293-KCC2 + bumetanide/ouabain, thallium flux FluoZin2; stronger effect = higher value | normalized thallium flux at 10 µM | AID 1714 | shares compounds with KCC2 mod;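 active means thallium entry rate above the same plate's blocked-transporter control wells by more than 3 SD; inconclusive means the two repeat wells disagree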;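 further: raw slope of fluorescence over initial fluorescence between 10 and 20 s after thallium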
KCC2 sec2: confirmation of human KCC2 transport modulators; HEK293-KCC2, thallium flux FluoZin2 fluorescence; actives lie on both sides; F/F0 rise rate, 10–20 s post-thallium; shares compounds with KCC2 mod; 3,700 compounds, 23% hits; AID 1715; normalized thallium flux at 10 µM;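 active means thallium flux slope more than 3 SD above or below the plate's solvent-only control mean, mostly below; inconclusive means the two repeat wells disagreed; inactive means no significant shift from solvent-only controls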;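 further: raw slope with 0.1% DMSO as baseline and bumetanide as block control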
HEK counter1: counter-screen for KCC2 modulators: effect in parental HEK293 cells; 3,700 compounds, 46% hits; shares compounds with KCC2 mod; thallium flux FluoZin2, ouabain; baseline-ratio fluorescence slope, 10–20 s after thallium; thallium flux rate (normalised fluorescence) at 10 µM; AID 1716;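 active means thallium flux rate significantly above the same plate's solvent-only control wells, beyond their mean plus 3 SD; inconclusive means the two replicate wells gave conflicting results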
KCC2 ouabain: KCC2 (human) modulation, ouabain retest. shares compounds with KCC2 mod. HEK293-KCC2, thallium flux FluoZin2 fluorescence; bidirectional: low = inhibitor, high = activator. raw Tl+ flux slope (below DMSO = inhibition, above = activation) at 10 µM. 3,700 compounds, 48% hits. AID 1717;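 active means thallium flux slope beyond 3 SD from same-plate DMSO control mean in most replicates, usually higher, sometimes lower; inconclusive means repeat tests gave conflicting results; inactive means no significant difference from controls in most replicates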;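 further: slope of initial-normalized fluorescence between seconds 10 and 20 after thallium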
HEK counter2: counter-screen for KCC2 modulators: effect in parental HEK293 cells | shares compounds with KCC2 mod | thallium flux FluoZin-2 fluorescence slope | thallium flux slope at 10 µM | 3,700 compounds, 33% hits | AID 1718;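 active means thallium flux slope above the same plate's solvent-control mean plus 3 SD in both duplicate wells; inconclusive means duplicate wells that disagreed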;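 further: run without ouabain in cells lacking the KCC2 cotransporter; slope of fluorescence scaled to its starting value between 10 and 20 s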
* marks the source's active call; other numbers are inactive results; ? = inconclusive; . = not tested or not shown.

SMILES | Rad51 HR inh | KCC2 mod | ROMK primary | PKD1 inh | KCC2 secondary | KCC2 bumet counter | KCC2 sec2 | HEK counter1 | KCC2 ouabain | HEK counter2
Clc1cc(Cl)cc(C2=NCCC(c3ccccc3)O2)c1 (stereo not drawn) | . | 0.964 | -0.588 | -4.6 | . | . | . | . | . | .
O=C(NC(=S)NNC(=O)c1ccc(Cl)cc1Cl)c1cccnc1 | -8.0 | 1.88 | 1.12 | 7.5 | . | . | . | . | . | .
O=C(CSc1nnc(CNc2ccccc2)o1)c1ccc2c(c1)OCCO2 | 4.7 | -4.39* | -0.593 | -11.6 | 0.00592 | ? | 0.0238* | 0.00833 | ? | 0.0111
CCCn1c(SCC(N)=O)nc2c(c1=O)C1(CCCC1)Cc1ccccc1-2 | . | . | -1.88 | -2.6 | 0.0132* | 0.031* | 0.0363 | 0.0169* | ? | 0.0123*
Cc1ccc(C(C#N)c2ccc3c(C(F)(F)F)cc(C(F)(F)F)nc3n2)cc1 (stereo not drawn) | . | 13.4* | . | -10.6 | 0.0216* | 0.0646* | ? | 0.0165* | 0.0329* | 0.0161*
COc1cc(OC)c(OC)cc1/C=C/c1cc(C(F)(F)F)[nH]c(=O)n1 | -14.3 | -4.68* | -1.62 | -2.7 | ? | -0.00192* | ? | 0.003* | 0.0115* | 0.00505*
CCOC(=O)C1=C(C)C(c2ccccc2OC)NC(=S)N1 (stereo not drawn) | 1.4 | -0.574 | 0.143 | -1.1 | . | . | . | . | . | .
Cn1c(O)c(N=NC(=S)Nc2ccccc2F)c2cc(S(=O)(=O)N3CCOCC3)ccc21 | 15.5 | 36.7* | 0.104 | -1.8 | 0.0158* | 0.0558* | 0.036 | ? | 0.0444* | ?
CCCCCCCCN1[C@@H](CC(=O)O)c2ccc(C(F)(F)F)cc2S1(=O)=O | 7.8 | . | . | . | . | . | . | . | . | .
O=C1/C(=C/c2ccc(Cl)cc2)NC(=S)N1Cc1cccnc1 | -4.4 | 5.23* | . | 5.7 | 0.007 | 0.00881* | 0.0348 | 0.0102* | 0.021 | 0.0113
O=C(NC(=S)N1CCN(c2ccc([N+](=O)[O-])cc2)CC1)c1ccccc1F | . | 4.95 | 0.394 | -0.5 | . | . | . | . | . | .
COCC(=O)N/N=C(\C)CC(=O)NCc1ccco1 | 0.3 | 0.0495 | -0.215 | -1.7 | . | . | . | . | . | .
O=C(NNS(=O)(=O)c1ccccc1[N+](=O)[O-])c1ccccc1[N+](=O)[O-] | 13.5 | . | 1.56 | 4.9 | . | . | . | . | . | .
COc1ccccc1NC(=O)c1cc(Cl)ccc1NC(=O)c1ccco1 | 4.8 | . | . | 2.4 | . | . | . | . | . | .
O=C(COc1ccccc1)NNc1nc2c(F)cc(F)cc2s1 | -10.7 | 0.593 | 0.0615 | -4.8 | . | . | . | . | . | .
O=C1N=C(N2CCCC2)S/C1=C\C=C\c1ccccc1 | . | -1.81 | . | . | . | . | . | . | . | .
O=C(O)c1cc([N+](=O)[O-])ccc1NCc1ccccc1 | . | -5.28* | -0.177 | -1.7 | 0.00988 | 0.00729 | 0.0245* | 0.00685 | ? | 0.0102
S=C(Nc1ccccc1)Nc1nc2ccccc2n1CCOc1ccc(Br)cc1 | -4.8 | 3.39* | . | 6.5 | 0.00992 | 0.0316* | 0.0312 | 0.0101* | 0.0228 | ?
Cn1c(N)c(C(=O)COC(=O)c2ccc3c(c2)C(=O)N(c2ccc(Cl)cc2)C3=O)c(=O)n(C)c1=O | . | -0.415 | -0.37 | 0.6 | . | . | . | . | . | .
O=C1NC(c2ccccc2)=C(c2ccc3ccccc3n2)C(c2ccccc2)N1 (stereo not drawn) | . | -1.1 | 1.04 | -5.5 | . | . | . | . | . | .
CC(C)N1C/C(=C/c2cccnc2)C(=O)/C(=C/c2cccnc2)C1 | . | 0.514 | -1.59 | 5.0 | . | . | . | . | . | .
CCN(C(=O)COC(=O)c1cncc(Br)c1)C1CCS(=O)(=O)C1 (stereo not drawn) | 2.0 | 0.652 | 0.17 | -1.9 | . | . | . | . | . | .
